Experimental data from different studies.

`COc1ccc2[nH]cc(CCNc3nccc(Nc4cccc5c4ccn5C)n3)c2c1` gave an IC50 of 0.008 µM (U-937; cell growth or viability, fluorescence; 72 h).
For `Cl.O[C@]12C=C(c3nccc4c3[nH]c3ccccc34)[C@@H]3CCN(CCCC/C=C\CC1)C[C@@]31C[C@@H]3/C=C\CCCCN3[C@H]12`, the IC50 was 0.38 mg/L (KB; cell growth or viability, neutral red; 48 h).
The IC50 of `Cc1c2ccncc2c(C)c2c1[nH]c1ccccc12` is reported as 0.22 mg/L (KB; cell growth or viability, MTT; 72 h).
`COc1cc2[nH]c(C)c(-c3ccc(N(C)C)cc3)c(=O)c2cc1Cl` gave an EC50 of > 29.2 µM (J774; cell growth or viability).
The IC50 of `CCCCOC(=O)[C@H]1O[C@@H](O[C@H]2CC[C@]3(C)[C@H]4CC=C5[C@@H]6CC(C)(C)CC[C@]6(C(=O)O[C@@H]6O[C@H](CO)[C@@H](O)[C@H](O)[C@H]6O)CC[C@@]5(C)[C@]4(C)CC[C@H]3C2(C)C)[C@H](O[C@@H]2OC[C@@H](O)[C@H](O)[C@H]2O)[C@@H](O)[C@@H]1O` is reported as > 30 µM (human Neutrophil; elastase release, inhibitor).
`CC1=CC(=O)c2c(O)cccc2C1=O` has an IC50 of 3.03 µM (NCI-H226; cell growth or viability, SRB).
`COC(=O)[C@H]1O[C@@H](O[C@H]2CC[C@]3(C)[C@H]4CC=C5[C@@H]6CC(C)(C)CC[C@]6(C(=O)O[C@@H]6O[C@H](CO)[C@@H](O)[C@H](O)[C@H]6O)CC[C@@]5(C)[C@]4(C)CC[C@H]3C2(C)C)[C@H](O)[C@@H](O)[C@@H]1O[C@@H]1O[C@@H](CO)[C@H](O)[C@H]1O` has an IC50 of > 30 µM (human Neutrophil; elastase release, inhibitor).
The IC50 of `N.N.[Cl][Pt][Cl]` is reported as 1.12 µM (Hs 683; cell growth or viability, MTT).
`COc1cccc2c1C(=O)c1c(O)c3c(c(O)c1C2=O)C[C@@](O)(C(=O)CO)C[C@@H]3O[C@H]1C[C@H](N)[C@H](O)[C@H](C)O1` has an IC50 of 1.4 mg/L (KB; cell growth or viability; 48 h).
For `O=C(O)c1cnn(-c2ccccc2)c1OCCCc1c[nH]c2ccccc12`, the inhibition was < 50% (HFF; cell growth or viability; 200 µM, 96 h).
